In ChEMBL document CHEMBL1255453, “Affinity of ceftaroline and other beta-lactams for penicillin-binding proteins from Staphylococcus aureus and Streptococcus pneumoniae” (Antimicrob Agents Chemother, 2010):
Converted amounts (≈) assume the structure as drawn.

What was measured:
[1] = Binding affinity to penicillin-resistant Streptococcus pneumoniae 24 PBP1B by competitive binding assay
How it was run: (§1)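 Whole pneumococcal cells grown to OD600 0.3 in Todd-Hewitt broth with 0.5% yeast extract, resuspended in 50 mM NaPO4 pH 7.0. Cells (10^8–5 × 10^8 CFU/ml) incubated with β-lactam 10 min at 37°C, then Bocillin FL 10 μg/ml, 15 min at 37°C. SDS-PAGE, 520 nm fluorescence; IC50 = 50% inhibition of Bocillin FL binding; 2 experiments.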

[2] = Binding affinity to penicillin-resistant Streptococcus pneumoniae 2527 PBP2A by competitive binding assay
How it was run: (§2)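 Whole pneumococcal cells were grown to OD600 0.3 in Todd-Hewitt broth plus 0.5% yeast extract, then resuspended in 50 mM NaPO4, pH 7.0. Cells at 10^8 to 5 × 10^8 CFU/ml were exposed to β-lactam for 10 min at 37°C, alongside a reference without drug. They were then labeled with 10 μg/ml Bocillin FL for 15 min at 37°C. Proteins were resolved by SDS-PAGE and fluorescence read at 520 nm. IC50 was taken as 50% inhibition of Bocillin FL binding, from 2 experiments.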

[3] = Binding affinity to penicillin-resistant Streptococcus pneumoniae 2527 PBP1B by competitive binding assay; how it was run: as §2
[4] = Binding affinity to penicillin-resistant Streptococcus pneumoniae 2527 PBP3 by competitive binding assay; how it was run: as §2
[5] = molecular target: T1, Penicillin-binding protein 1A (Streptococcus pneumoniae serotype 4 (strain ATCC BAA-334 / TIGR4), UniProt Q04707); experiment: Binding affinity to against penicillin-susceptible Streptococcus pneumoniae 1076 PBP1A by competitive binding assay; how it was run: as §1
T1 sequence (Q04707 whole entry): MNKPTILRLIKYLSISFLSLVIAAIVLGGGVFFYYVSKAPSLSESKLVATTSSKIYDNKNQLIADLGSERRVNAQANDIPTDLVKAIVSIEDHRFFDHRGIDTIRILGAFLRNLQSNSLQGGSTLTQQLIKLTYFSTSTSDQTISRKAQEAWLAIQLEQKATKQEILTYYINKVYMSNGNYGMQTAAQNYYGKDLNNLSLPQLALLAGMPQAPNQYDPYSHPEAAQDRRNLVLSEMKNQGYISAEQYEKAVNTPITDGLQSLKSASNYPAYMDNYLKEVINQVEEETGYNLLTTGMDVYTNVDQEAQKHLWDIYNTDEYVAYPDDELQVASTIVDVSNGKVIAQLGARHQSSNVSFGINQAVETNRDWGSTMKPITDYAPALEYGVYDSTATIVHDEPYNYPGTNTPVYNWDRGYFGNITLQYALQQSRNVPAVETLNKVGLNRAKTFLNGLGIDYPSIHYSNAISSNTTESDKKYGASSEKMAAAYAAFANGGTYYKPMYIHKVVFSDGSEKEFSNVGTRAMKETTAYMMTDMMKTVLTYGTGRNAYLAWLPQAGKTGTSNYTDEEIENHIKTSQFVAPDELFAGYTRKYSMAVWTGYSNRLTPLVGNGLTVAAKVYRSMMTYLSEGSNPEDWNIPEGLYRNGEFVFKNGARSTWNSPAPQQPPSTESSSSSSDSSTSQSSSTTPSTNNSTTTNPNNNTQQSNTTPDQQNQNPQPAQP

[6] = Binding affinity to penicillin-resistant Streptococcus pneumoniae 24 PBP3 by competitive binding assay; how it was run: as §2
[7] = molecular target: T2, Penicillin-binding protein 2B (Streptococcus pneumoniae serotype 4 (strain ATCC BAA-334 / TIGR4), UniProt P0A3M5); experiment: Binding affinity to against penicillin-susceptible Streptococcus pneumoniae 1076 PBP2B by competitive binding assay; how it was run: as §1
T2 sequence (P0A3M5 whole entry): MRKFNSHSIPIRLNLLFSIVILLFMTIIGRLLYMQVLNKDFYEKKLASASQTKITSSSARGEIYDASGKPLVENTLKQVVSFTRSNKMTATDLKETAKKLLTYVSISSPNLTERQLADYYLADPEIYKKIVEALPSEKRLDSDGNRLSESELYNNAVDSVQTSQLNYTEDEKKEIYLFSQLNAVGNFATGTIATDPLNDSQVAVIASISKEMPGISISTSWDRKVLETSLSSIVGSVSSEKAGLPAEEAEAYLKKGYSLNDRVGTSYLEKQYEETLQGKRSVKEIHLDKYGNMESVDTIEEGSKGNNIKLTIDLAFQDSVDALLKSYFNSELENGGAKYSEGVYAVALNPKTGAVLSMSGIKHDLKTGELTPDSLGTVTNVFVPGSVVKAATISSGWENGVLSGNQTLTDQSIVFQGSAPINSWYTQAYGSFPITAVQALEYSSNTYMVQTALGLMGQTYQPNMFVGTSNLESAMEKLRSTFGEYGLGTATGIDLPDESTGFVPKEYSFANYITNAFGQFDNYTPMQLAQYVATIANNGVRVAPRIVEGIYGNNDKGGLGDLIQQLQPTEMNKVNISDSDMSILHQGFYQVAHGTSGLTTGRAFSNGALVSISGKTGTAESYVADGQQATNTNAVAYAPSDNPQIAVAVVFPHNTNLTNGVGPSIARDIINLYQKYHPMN

[8] = molecular target: T3, Penicillin-binding protein 2x (Streptococcus pneumoniae serotype 4 (strain ATCC BAA-334 / TIGR4), UniProt P14677); experiment: Binding affinity to penicillin-resistant Streptococcus pneumoniae 3413 PBP2X by competitive binding assay; how it was run: as §2
T3 sequence (P14677 whole entry, looked up): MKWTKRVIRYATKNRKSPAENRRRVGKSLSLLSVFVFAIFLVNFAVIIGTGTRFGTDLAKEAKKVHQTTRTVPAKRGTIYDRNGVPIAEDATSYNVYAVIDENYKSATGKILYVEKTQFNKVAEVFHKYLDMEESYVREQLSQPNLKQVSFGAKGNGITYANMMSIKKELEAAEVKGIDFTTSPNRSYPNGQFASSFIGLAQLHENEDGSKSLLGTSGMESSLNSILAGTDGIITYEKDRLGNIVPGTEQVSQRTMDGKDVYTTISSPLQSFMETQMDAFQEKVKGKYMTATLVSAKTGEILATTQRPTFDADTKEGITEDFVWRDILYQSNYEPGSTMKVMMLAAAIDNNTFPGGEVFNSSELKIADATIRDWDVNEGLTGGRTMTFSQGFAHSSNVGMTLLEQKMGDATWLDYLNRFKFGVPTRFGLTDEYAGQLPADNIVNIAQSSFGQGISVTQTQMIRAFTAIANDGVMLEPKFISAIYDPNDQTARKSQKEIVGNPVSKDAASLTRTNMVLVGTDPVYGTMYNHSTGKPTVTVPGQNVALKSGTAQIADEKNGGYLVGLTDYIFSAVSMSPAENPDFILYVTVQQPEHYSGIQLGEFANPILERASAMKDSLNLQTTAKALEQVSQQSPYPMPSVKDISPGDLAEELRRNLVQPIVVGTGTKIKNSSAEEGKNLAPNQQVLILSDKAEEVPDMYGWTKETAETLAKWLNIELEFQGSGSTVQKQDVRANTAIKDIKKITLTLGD

[9] = Binding affinity to penicillin-resistant Streptococcus pneumoniae 24 PBP2A by competitive binding assay; how it was run: as §1
[10] = Binding affinity to against penicillin-susceptible Streptococcus pneumoniae 1076 PBP3 by competitive binding assay; how it was run: as §1
[11] = molecular target: T2, Penicillin-binding protein 2B; experiment: Binding affinity to penicillin-resistant Streptococcus pneumoniae 2527 PBP2B by competitive binding assay; how it was run: as §2
[12] = Binding affinity to against penicillin-susceptible Streptococcus pneumoniae 1076 PBP1B by competitive binding assay; how it was run: as §1
[13] = Binding affinity to penicillin-resistant Streptococcus pneumoniae 3413 PBP3 by competitive binding assay; how it was run: as §2
[14] = molecular target: T2, Penicillin-binding protein 2B; experiment: Binding affinity to penicillin-resistant Streptococcus pneumoniae 24 PBP2B by competitive binding assay; how it was run: as §2
[15] = Binding affinity to penicillin-resistant Streptococcus pneumoniae 3413 PBP2A by competitive binding assay; how it was run: as §2
[16] = Binding affinity to penicillin-resistant Streptococcus pneumoniae 3413 PBP1B by competitive binding assay; how it was run: as §2
[17] = molecular target: T1, Penicillin-binding protein 1A; experiment: Binding affinity to penicillin-resistant Streptococcus pneumoniae 2527 PBP1A by competitive binding assay; how it was run: as §2
[18] = molecular target: T3, Penicillin-binding protein 2x; experiment: Binding affinity to penicillin-resistant Streptococcus pneumoniae 2527 PBP2X by competitive binding assay; how it was run: as §2
[19] = molecular target: T1, Penicillin-binding protein 1A; experiment: Binding affinity to penicillin-resistant Streptococcus pneumoniae 24 PBP1A by competitive binding assay; how it was run: as §1
[20] = molecular target: T1, Penicillin-binding protein 1A; experiment: Binding affinity to penicillin-resistant Streptococcus pneumoniae 3413 PBP1A by competitive binding assay; how it was run: as §2
[21] = molecular target: T2, Penicillin-binding protein 2B; experiment: Binding affinity to penicillin-resistant Streptococcus pneumoniae 3413 PBP2B by competitive binding assay; how it was run: as §2
[22] = molecular target: T3, Penicillin-binding protein 2x; experiment: Binding affinity to penicillin-resistant Streptococcus pneumoniae 24 PBP2X by competitive binding assay; how it was run: as §2

| SMILES | IC50 [1] [µg/mL] | IC50 [2] [µg/mL] | IC50 [3] [µg/mL] | IC50 [4] [µg/mL] | IC50 [5] [nM] | IC50 [6] [µg/mL] | IC50 [7] [nM] | IC50 [8] [nM] | IC50 [9] [µg/mL] | IC50 [10] [µg/mL] | IC50 [11] [nM] | IC50 [12] [µg/mL] | IC50 [13] [µg/mL] | IC50 [14] [nM] | IC50 [15] [µg/mL] | IC50 [16] [µg/mL] | IC50 [17] [nM] | IC50 [18] [nM] | IC50 [19] [nM] | IC50 [20] [nM] | other results |
| --- | --- | --- | --- | --- | --- | --- | --- | --- | --- | --- | --- | --- | --- | --- | --- | --- | --- | --- | --- | --- | --- |
| CO/N=C(\C(=O)N[C@@H]1C(=O)N2C(C(=O)O)=C(COC(C)=O)CS[C@H]12)c1csc(N)n1 [CEFOTAXIME] | 8 (≈ 17.6 µM) | 0.25 (≈ 0.549 µM) | 0.25 (≈ 0.549 µM) | 0.1 (≈ 0.22 µM) | 220 | 0.1 (≈ 0.22 µM) | > 70300 | 8780 | 0.5 (≈ 1.1 µM) | 0.1 (≈ 0.22 µM) | 8780 | 0.25 (≈ 0.549 µM) | 0.1 (≈ 0.22 µM) | 35100 | 0.25 (≈ 0.549 µM) | 4 (≈ 8.78 µM) | 549 | 220 | 274 | 549 | IC50 [21]: 35100 nM; IC50 [22]: 2200 nM |
| CO/N=C(\C(=O)N[C@@H]1C(=O)N2C(C(=O)O)=C(CSc3nc(=O)c(O)nn3C)CS[C@H]12)c1csc(N)n1 [CEFTRIAXONE] | 1 (≈ 1.8 µM) | 0.25 (≈ 0.451 µM) | 0.125 (≈ 0.225 µM) | 0.25 (≈ 0.451 µM) | 180 | 0.25 (≈ 0.451 µM) | > 57700 | 7210 | 1 (≈ 1.8 µM) | 0.1 (≈ 0.18 µM) | 7210 | 0.1 (≈ 0.18 µM) | 0.25 (≈ 0.451 µM) | 28900 | 1 (≈ 1.8 µM) | 4 (≈ 7.21 µM) | 451 | 180 | 451 | 451 | IC50 [21]: 28900 nM; IC50 [22]: 1800 nM |
